Data published in article PMC3823002 (Journal of Cellular and Molecular Medicine, 2009).
Blank lines part the entries; values can stand above or below the molecule they belong to.

Columns and labels:
FGF2 = experiment: STD NMR analysis of peptide/FGF2 interaction; type: binding, human; conditions: STD NMR in the presence of 50 μM FGF2, reducing conditions; result in words
Procedure, shortened: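 500 MHz STD NMR used 50 µM FGF2 plus 1.9 mM peptide in 30 mM phosphate (95% D2O), 8 mM DTT, 40 mM NaCl, pH 6.8. Saturation lasted 3 s, with a 30 ms T1ρ filter and 192 transients. Off-resonance reference minus saturated spectrum gave STD; the factor is ISTD/I0. A peptide-only control was run. Titrations spanned 1:10–1:100 FGF2:peptide at 280 K.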

endothelial GM7373 cells = experiment: GM7373 cell proliferation triggered by different mitogenic stimuli; type: cell-based, bovine
FGF2/FGFR1 interaction = FGF2/FGFR1 interaction (Homo sapiens, UniProt P09038); experiment: BIAcore competition: binding of free FGF2 to immobilized sFGFR1; conditions: FGF2 50 nM, sFGFR1(IIIc)/Fc chimera-coated BIAcore sensor chip; for effect on binding of FGF2 to immobilized sFGFR1(IIIc)/Fc chimera: peptide 1.0 μM
FGF2/FGFR1 interaction, sequence (P09038 134-288): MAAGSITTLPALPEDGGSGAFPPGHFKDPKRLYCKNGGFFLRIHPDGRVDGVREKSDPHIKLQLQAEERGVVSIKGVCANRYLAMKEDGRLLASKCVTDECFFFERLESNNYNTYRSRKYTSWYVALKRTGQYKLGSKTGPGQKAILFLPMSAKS

[1] = test system: VEGF/VEGFR2/KDR interaction; experiment: BIAcore competition: binding of free VEGF to immobilized sKDR/Fc chimera; parameters: species or system human; conditions: 45 nM VEGF injected for 4 min., peptide 300 μM; data not shown
Procedure, shortened: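 sKDR/Fc (20 µg/ml in 10 mM sodium acetate, pH 5.3) was amine-coupled to an EDC/NHS-activated CM5 chip (~0.06 pmol/mm2), then ethanolamine-neutralized. VEGF (45 nM) was injected for 4 min with or without 300 µM test peptide. Response (RU) was read at end of injection and plotted as percentage of maximal bound analyte.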

[2] = molecular target: Fibroblast growth factor-2 (human); experiment: SPR

Molecule: Ac-ARPSA-NH2
inhibition of GM7373 cell proliferation, any mitogen (endothelial GM7373 cells; FGF2, FGF1, FGF8b, VEGF, EGF, DAG, TPA or 10% FCS, control peptide): No inhibition
FGF2 binding deduced from STD spectrum (FGF2): reduced STD amplification factor
effect on binding of FGF2 to immobilized sFGFR1(IIIc)/Fc chimera (FGF2/FGFR1 interaction): No effect

Molecule: Ac-GRPCA-NH2
FGF2 binding deduced from STD spectrum (FGF2): still able to bind FGF2

Molecule: H-ARPCA-NH2
FGF2 binding deduced from STD spectrum (FGF2): absence of STD signals

B1: H-ARPCA-NH2, non-acetylated pentapeptide (peptide)
peptide: H-ARPCA-NH2
IC50 [2]: 2 mM

B5: PTX3-(104-113) peptide Ac-…-NH2 (peptide)
peptide: Ac-APGAPAEARL-NH2
IC50 [2]: 2 mM

B6: PTX3-(100-113) peptide Ac-…-NH2 (peptide)
peptide: Ac-ARPCAPGAPAEARL-NH2
IC50 [2]: 0.5 mM

B8: Ac-ARPSA-NH2 (peptide)
peptide: Ac-ARPSA-NH2
IC50 [2]: > 3 mM

B10: PTX3-(97-107) peptide Ac-…-NH2 (peptide)
peptide: Ac-ESLARPCAPGA-NH2
IC50 [2]: 0.3 mM

B12: PTX3-(97-110) peptide Ac-…-NH2 (peptide)
peptide: Ac-ESLARPCAPGAPAE-NH2
IC50 [2]: 0.3 mM

B13: Ac-ARPVA-NH2 (peptide)
peptide: Ac-ARPVA-NH2
IC50 [2]: > 3 mM

The next lines start with results.

FGF2 binding deduced from STD spectrum (FGF2): absence of STD signals
Molecule: Ac-ARPCG-NH2

binding of VEGF to immobilized sKDR/Fc chimera [1]: did not prevent
binding of FGF2 to immobilized FGFR1 ID50 (FGF2/FGFR1 interaction): 0.03 mM
effect on binding of FGF2 to immobilized sFGFR1(IIIc)/Fc chimera (FGF2/FGFR1 interaction): significantly inhibits
Molecule: Ac-ARPCA-NH2
GM7373 cell proliferation triggered by FGF2 (endothelial GM7373 cells; FGF2 0.55 nM, peptide 66 μM, 0.4% FCS, 24 hrs, cell counting, triplicate): inhibits
GM7373 cell proliferation triggered by FGF8b (endothelial GM7373 cells; FGF8b 1.66 nM, peptide 66 μM, 24 hrs, cell counting, triplicate): inhibits

IC50 [2]: 0.8 mM
B2: Ac-APCRA-NH2, partially scrambled pentapeptide (peptide)
peptide: Ac-APCRA-NH2

IC50 [2]: 1 mM
B3: Ac-PARAC-NH2, scrambled pentapeptide (peptide)
peptide: Ac-PARAC-NH2

IC50 [2]: > 3 mM
B4: Ac-ARPMA-NH2 (peptide)
peptide: Ac-ARPMA-NH2

IC50 [2]: > 3 mM
B7: Ac-ARACA-NH2 (peptide)
peptide: Ac-ARACA-NH2

IC50 [2]: 0.08 mM
B9: Ac-GRPCA-NH2 (peptide)
peptide: Ac-GRPCA-NH2

IC50 [2]: > 3 mM
B11: Ac-ALPCA-NH2 (peptide)
peptide: Ac-ALPCA-NH2

IC50 [2]: > 3 mM
B14: Ac-GRPCG-NH2 (peptide)
peptide: Ac-GRPCG-NH2

IC50 [2]: 1 mM
B15: Ac-ARPCG-NH2 (peptide)
peptide: Ac-ARPCG-NH2
